Assay outcomes deposited in PubChem BioAssay by several laboratories.
A selection: hits, their analogues and other compounds. The true share with any hit is near 3.5%.
NF-kB expr up: activators of NF-kB expression in neurons, primary screen, cell-based, HTS. human neuronal cells, NF-kB reporter expression; hits give high values. fold change at 12.5 µM. hit rate 1.6% among 190,000. AID 1239, 2008; in the data active = fold change above about 3.3
FLuc inh counter: firefly luciferase enzyme inhibitors, primary screen, artefact control for luciferase-based inhibitor screens, biochemical, luminescence, ATPLite; 10 min; Luciferin 4-monooxygenase (Photinus pyralis), P08659; AID 1006, 2008; hit rate 1.5% among 200,000; inhibition, % at 10 µM;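 active = inhibition above about 50% when tested at 10 µM, limit read from the data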
Target sequence (P08659 whole entry, looked up): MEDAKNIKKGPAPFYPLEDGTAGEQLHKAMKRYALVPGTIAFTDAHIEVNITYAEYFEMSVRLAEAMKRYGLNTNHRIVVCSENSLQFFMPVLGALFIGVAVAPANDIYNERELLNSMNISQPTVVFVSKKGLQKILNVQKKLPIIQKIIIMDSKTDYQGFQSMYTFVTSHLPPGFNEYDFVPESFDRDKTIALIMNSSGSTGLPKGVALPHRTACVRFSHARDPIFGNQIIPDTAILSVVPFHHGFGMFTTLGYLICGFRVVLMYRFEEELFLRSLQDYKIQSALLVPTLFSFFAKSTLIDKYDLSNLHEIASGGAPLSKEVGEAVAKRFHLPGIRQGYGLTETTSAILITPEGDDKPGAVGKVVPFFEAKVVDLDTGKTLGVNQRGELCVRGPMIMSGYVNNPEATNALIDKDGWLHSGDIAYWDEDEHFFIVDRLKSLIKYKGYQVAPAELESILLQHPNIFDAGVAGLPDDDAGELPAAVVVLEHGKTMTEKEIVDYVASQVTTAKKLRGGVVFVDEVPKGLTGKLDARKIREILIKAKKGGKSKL
Pf gametocyte: late stage P. falciparum gametocyte viability inhibitors, primary screen, ATP luminescence, HTS; P. falciparum stage V gametocytes, 24 h; inhibition, % at 10.9 µM; hit rate 0.065% among 150,000;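 active = inhibition above the mean plus 3 SD of compounds within the control limits, set per campaign, cut at about 38% in these data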
FLuc act counter: FLuc activators, initial screening, artefact control for FLuc-dependent activation tests, biochemical, ATPlite luminescence; Luciferin 4-monooxygenase (Photinus pyralis), P08659; ATPlite luciferase biochemical, 10 min; 0 = ATP-free wells, 1 = DMSO control; activation factor at 10 µM; 200,000 tested, under 10 active; AID 1027, 2008;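 active = luciferase activation factor, scaled between plate controls, of at least 2 with compound at 10 µM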
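test system = cell-free luciferase reagent | medium = PBS as buffer for the ATP substrate | dosing = test compounds dosed from 2 mM stocks in 100% DMSO | incubation = 10 min at ambient temperature | detection = luminescence measurement of luciferase light output | benchmarks = low control with PBS replacing ATP, high control enzyme plus ATP without compound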
APP 5'UTR act: activators of APP 5'UTR luciferase reporter, primary screen, SH-SY5Y cells | SH-SY5Y APP 5'UTR luciferase reporter, luminescence; zero percent = DMSO vehicle wells | activation, % at 2 µM | hit rate 1% among 190,000 | AID 1276, 2008;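 active = activation above a set limit, based on mean plus 3 SD of controls, cut at about 140% in these data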
STAT1 act: STAT1 signaling activators, primary screen, cell-based, HTS, luciferase reporter; NIH 3T3 STAT1-luciferase reporter, IFN-gamma, luminescence; 100% = IFN-gamma alone, no compound; hit rate 2.6% among 200,000; activation (% of control), % at 5.5 µM;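 active = activation above the screen-wide mean activation plus 3 SD, cut at about 130% in these data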
Numbers stand for hits; . = inactive; / = not tested or not shown.

SMILES | NF-kB expr up | FLuc inh counter | Pf gametocyte | FLuc act counter | APP 5'UTR act | STAT1 act
Fc1ccc(COc2ccccc2-c2ccnc3ncnn23)cc1 | . | . | . | . | . | .
Cc1ccc(/C=N/NC(=O)c2ccoc2C)s1 | . | . | . | . | . | 139
O=C(O)c1c2c(nc3ccccc13)/C(=C/c1ccc(O)cc1)CC2 | . | 96.0 | . | . | . | .
Fc1ccccc1SCc1nnc(-c2ccccc2Br)o1 | 7.24 | . | . | . | 161.1 | .
COc1ccc(C(=O)N=c2sc3c(C)ccc(OC)c3n2C)cc1 | . | . | / | . | . | 141.6
O=C(Nc1nccs1)c1ccc(NC(=O)c2ccco2)cc1 | . | . | . | . | . | 137
O=C1CCC/C=C/C[C@H](CC(=O)N(CCO)Cc2ccccc2)C(=O)N[C@@H](Cc2ccccc2)CO1 | / | / | . | / | / | /
COc1ccc(-n2c(C)cc(C(=O)CCl)c2C)cc1 | 3.86 | . | . | . | . | .
COc1cccc(NC(=O)c2ccc(CN3CCOCC3)cc2)c1 | . | 51 | / | . | . | 131
Cc1ccc2c(c1)C(=O)C(=O)N2CCOc1ccccc1 | 3.6 | . | . | . | . | .
Cc1ccc(Nc2ncnc3ccccc23)cc1 | . | . | . | . | 149.3 | 129.7
O=C(c1ccco1)N1N=C(c2ccccc2)CC1c1ccc2nccnc2c1 (centres undefined) | / | / | . | / | / | /
CCc1ccc(-c2csc(NC(=O)COC(=O)CCc3nc4ccccc4s3)n2)cc1 | . | . | / | . | . | 131
O=C(CN(Cc1ccccc1)C(=O)CCl)c1cccc(Br)c1 | / | / | . | / | / | /
CC1CCc2c(sc3ncn(CCO)c(=O)c23)C1 (centres undefined) | . | . | . | . | . | 138
COc1ccc(-c2nc(CC(=O)O)cs2)cc1 | . | . | . | . | . | .
COc1ccc(Nc2nc(N)nc(CSC(=S)N3CCOCC3)n2)cc1 | . | . | . | . | . | 142.5
Cc1ccc(/C=N/Nc2cccc(C(=O)O)c2)s1 | 13.6 | . | . | . | . | .
COc1cccc(-c2nc3sc4c(c3c(=O)[nH]2)CCCCC4)c1 | . | . | . | . | 184 | .
O=C(Oc1ccc2ccccc2c1Cl)N1CCCC1 | 5.09 | . | . | . | 143.1 | 143.8
CCOC(=O)C1=C(O)/C(=C\c2ccc(CNS(=O)(=O)c3ccc(Br)cc3)o2)N=C1C | . | . | . | . | . | .
COC(=O)C(Cc1ccccc1)OS(N)(=O)=O (centres undefined) | / | / | . | / | / | /
Cc1ccccc1NC(=S)NCCc1ccccc1 | . | . | . | . | . | .
CCOC(=O)Cn1nc(-c2ccc(Cl)cc2)cc1N | . | . | . | . | . | .
O=C1C2CCCCN2C(=O)N1CCCCN1CCN(c2cccc(Br)c2)CC1 (centres undefined) | / | / | . | / | / | /
SMILES | NF-kB expr up | FLuc inh counter | Pf gametocyte | FLuc act counter | APP 5'UTR act | STAT1 act
CN1CCN(NC(=O)c2ccc(Br)c(S(=O)(=O)N3CCOCC3)c2)CC1 | . | . | . | . | . | .
COc1c(C)cccc1C(=O)Nc1ccc(N2CCN(S(C)(=O)=O)CC2)cc1 | . | . | / | . | . | 145
O=C(C1CC1)N1CCN(c2nc3ccccc3s2)CC1 | . | . | / | . | . | 131
CCc1ccc(C(=O)N/N=C/c2cccc3ccccc23)nc1 | . | . | . | . | . | .
CC1CCc2c(sc3ncn(Cc4ccc(C(=O)O)cc4)c(=O)c23)C1 (centres undefined) | . | . | . | . | . | .
Cc1ccccc1Oc1nc2ccccn2c(=O)c1/C=C(\C#N)C(=O)Nc1c(C)n(C)n(-c2ccccc2)c1=O | 4.6 | . | . | . | . | .
Brc1ccc2nc(N3CCN(c4ccccc4)CC3)sc2c1 | . | . | . | . | . | 129
O=C(c1ccc(Cl)cc1)N1CCCC(C(=O)N2CCN(c3ccccc3)CC2)C1 (centres undefined) | / | / | . | / | / | /
Cc1cc(Cl)ccc1NC(=O)CCC(=O)O | . | . | . | . | . | .
O=C(CCS(=O)(=O)c1cccs1)Nc1ccc(C(=O)NCc2cccs2)cc1 | . | . | / | . | . | .
